Test results reported in ChEMBL document CHEMBL1156559, “Efficient synthesis and utilization of phenyl-substituted heteroaromatic carboxylic acids as aryl diketo acid isosteres in the design of novel HIV-1 integrase inhibitors” (Bioorg Med Chem Lett, 2008).

Columns and labels:
[1] = biological target: T1, Human immunodeficiency virus type 1 integrase (Human immunodeficiency virus 1, UniProt Q7ZJM1); assay: Inhibition of HIV1 wild type integrase 3'-processing activity
Summary of the method: (§1)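 Wild-type integrase at 200 nM final was preincubated with inhibitor at 30 °C for 30 min. Buffer: 50 mM NaCl, 1 mM Hepes pH 7.5, 7.5 mM MnCl2, 0.1 mg/ml BSA, 10 mM 2-mercaptoethanol, 10% glycerol, 10% DMSO, 25 mM MOPS pH 7.2. Read-out was conversion of 21-mer DNA substrate to 19-mer (3'-processing) or to strand-transfer products. % inhibition was set against DNA-alone and DNA+IN controls. IC50 came from log concentration vs % inhibition.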

[2] = biological target: T1, Human immunodeficiency virus type 1 integrase; assay: Inhibition of HIV1 wild type integrase strand transfer activity; summary of the method: as §1
[3] = test system: Human immunodeficiency virus 1; assay: Antiviral activity against HIV1 3B assessed as inhibition of virus-induced cytopathogenicity in human C8166 cells after 4 days by MTT assay; type: functional, organism-based; details: Human immunodeficiency virus 1, 3B, C8166, 96 h
Summary of the method: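 Protection of C8166 cells from HIV-1-induced cytopathogenicity, expressed as the 50% effective concentration. Values are means of two separate experiments.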

[4] = Cytotoxicity against human C8166 cells by MTT method; type: cell-based
Summary of the method: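 C8166 cell proliferation measured by MTT, expressed as the concentration reducing proliferation by 50%. Values are means of two separate experiments.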

[5] = Therapeutic index, ratio of CC50 for human C8166 cells to EC50 for HIV1 3B; type: cell-based; details: read-out: Ratio CC50/EC50
Summary of the method: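 Computed as CC50/EC50 from the C8166 MTT cytostatic and HIV-1 cytoprotection assays, each a mean of two separate experiments.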

T1 sequence (Q7ZJM1 whole entry): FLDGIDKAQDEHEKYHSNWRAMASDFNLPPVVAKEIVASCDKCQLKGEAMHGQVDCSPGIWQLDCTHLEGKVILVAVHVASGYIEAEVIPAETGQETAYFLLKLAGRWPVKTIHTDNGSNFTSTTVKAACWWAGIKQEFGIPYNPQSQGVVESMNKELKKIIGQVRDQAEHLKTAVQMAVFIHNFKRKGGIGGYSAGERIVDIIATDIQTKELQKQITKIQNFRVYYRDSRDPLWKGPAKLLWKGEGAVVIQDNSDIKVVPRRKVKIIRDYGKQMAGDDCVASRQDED

Row | SMILES | IC50 [1] | IC50 [2] | EC50 [3] | CC50 [4] | selectivity ratio [5]
1 | O=C(O)c1cc(-c2cccc(OCc3ccccc3)c2)[nH]n1 | > 100 µM | 100 µM | 277 µM | 640 µM | 2.31
2 | O=C(O)c1cc(-c2ccc([N+](=O)[O-])cc2)[nH]n1 | > 100 µM | > 100 µM | 3.6 µM | > 857 µM | > 238
3 | O=C(O)c1cc(-c2cccc(OCc3ccccc3)c2)ns1 | > 100 µM | > 100 µM | 51.7 µM | 246 µM | 4.76
4 | O=C(O)c1csnc1-c1cccc(OCc2ccccc2)c1 | > 100 µM | > 100 µM | 58 µM | > 642 µM | > 11

More lines, main results first:

Row | IC50 [1] | IC50 [2] | SMILES | EC50 [3] | CC50 [4] | selectivity ratio [5]
5 | > 100 µM | 97 µM | O=C(O)c1cc(-c2ccc([N+](=O)[O-])cc2)on1 | 199 µM | > 854 µM | > 4.3
6 | > 100 µM | 81 µM | O=C(O)c1cc(-c2cccc(OCc3ccccc3)c2)no1 | 7.2 µM | 282 µM | 39.2
7 | > 100 µM | > 100 µM | COC(=O)c1cc(-c2ccc([N+](=O)[O-])cc2)[nH]n1 | 253 µM | > 809 µM | > 3.2
8 | > 100 µM | 68 µM | O=C(O)c1cc(-c2cccc(OCc3ccccc3)c2)on1 | 91 µM | 206 µM | 2.27
9 | > 100 µM | 27 µM | O=C(NO)c1cc(-c2cccc(OCc3ccccc3)c2)on1 | 62.8 µM | 136 µM | 2.17
